Results: ChEMBL document CHEMBL1828578, “Antimalarial activities of new guanidylimidazole and guanidylimidazoline derivatives” (J Med Chem, 2011)
Converted amounts (≈) assume the structure as drawn. The source made the active and inactive calls. The calls are words filed in the database; no cut-off is given here.

Columns and labels:
[1] = system: Plasmodium falciparum; experiment: Antimalarial activity against […] of Plasmodium falciparum W2 after for 3 days by microdilution technique; assay type: functional, organism-based; settings: W2, 72 h
Outline: (§1)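 P. falciparum clones were tested in vitro using a modified semiautomated microdilution technique.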

[2] = system: Plasmodium berghei; experiment: Antimalarial activity against Plasmodium berghei in exoerythrocytic mouse model assessed as causal prophylaxis at 160 mg/kg/day, po administered one day before infection, on day of infection and one day post infection; assay type: functional, organism-based
Outline: (§2)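 P. berghei sporozoite exoerythrocytic mouse model. Compound was ground and suspended in hydroxyethylcellulose plus Tween 80, then given po at several dose levels once daily: the day before, 4 h before, and the day after sporozoite inoculation. Mice alive on day 31 with no parasites in any blood film were scored as protected.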

[3] = Metabolic stability of the compound in mouse liver microsomes assessed as half life at 1 uM by LC-MS analysis; assay type: ADME, Microsome
Outline: (§3)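 Compound at 1 μM final (from 10 or 20 mM DMSO stocks) was incubated with 0.5 mg/mL pooled human or mouse liver microsomes. The mix held 1.3 mM NADP and 3.3 mM MgCl₂ in 0.1 M PBS pH 7.4, and the reaction was started with 1 U/mL G6PD. Incubation was at 37 °C with shaking, and samples were quenched with cold acetonitrile at 0, 10, 20, 30 and 60 min.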

[4] = system: Plasmodium falciparum; experiment: Antimalarial activity against sporozoites stage of Plasmodium falciparum D6 after 3 days by microdilution technique; assay type: functional, organism-based; settings: D6, 72 h, in the assay text read “blood stage” for “sporozoites stage”; outline: as §1
[5] = Metabolic stability of the compound in human liver microsomes assessed as half life at 1 uM by LC-MS analysis; assay type: ADME, Microsome; outline: as §3
[6] = system: Plasmodium berghei; experiment: Antimalarial activity against Plasmodium berghei in exoerythrocytic mouse model assessed as causal prophylaxis at 320 mg/kg/day, po administered one day before infection, on day of infection and one day post infection; assay type: functional, organism-based; outline: as §2
[7] = system: Plasmodium falciparum; experiment: Antimalarial activity against […] of Plasmodium falciparum TM91C235 after for 3 days by microdilution technique; assay type: functional, organism-based; settings: TM91C235, 72 h; outline: as §1
[8] = Metabolic stability of the compound in rhesus monkey microsomes assessed as half life at 1 uM by LC-MS analysis; assay type: ADME, Macaca mulatta, Microsome
[9] = system: Plasmodium cynomolgi; experiment: Antimalarial activity against sporozoites stage of Plasmodium cynomolgi infected in Rhesus monkey assessed as delay in patency at 50 mg/kg/day, po administered one day before infection, on day of infection and one day post infection; assay type: functional
Outline: (§4)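 Causal prophylaxis test in Rhesus monkeys inoculated with P. cynomolgi sporozoites, two monkeys per group. Drug was given orally on days −1, 0 and +1 relative to inoculation. Patency was the first day parasites were detected in blood smears, and the delay was counted against vehicle-treated controls.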

[10] = system: Mus musculus; experiment: Toxicity in exoerythrocytic mouse model assessed as reduction in body weight at 160 mg/kg/day, po administered one day before infection, on day of infection and one day post infection measured on day 31; assay type: organism-based; parameters: route oral; settings: in vivo
[11] = system: Mus musculus; experiment: Toxicity against exoerythrocytic mouse model assessed as reduction in body weight at 320 mg/kg/day, po administered one day before infection, on day of infection and one day post infection measured up to 31 days; assay type: organism-based; parameters: route oral; settings: in vivo, 744 h
[12] = system: Plasmodium cynomolgi; experiment: Antimalarial activity against sporozoites stage of Plasmodium cynomolgi infected in Rhesus monkey assessed as delay in patency at 0.316 mg/kg/day, po administered one day before infection, on day of infection and one day post infection; assay type: functional; outline: as §4
[13] = system: Plasmodium cynomolgi; experiment: Antimalarial activity against sporozoites stage of Plasmodium cynomolgi infected in Rhesus monkey assessed as delay in patency at 1.78 mg/kg/day, po administered one day before infection, on day of infection and one day post infection; assay type: functional; outline: as §4

Row | Structure (SMILES) | IC50 [1] [µg/mL] | half-life at 1 µM [3] [min] | IC50 [4] [µg/mL] | half-life at 1 µM [5] [min] | IC50 [7] [µg/mL] | half-life at 1 µM [8] [min] | Activity [2] | Activity [6] | Time [9] [days] | Activity [10] | Activity [11] | Time [12] [days] | Time [13] [days]
1 | CC(C)N/C(=N\c1nccn1Cc1ccccc1)Nc1ccc(Cl)c(Cl)c1 | 1.6 (≈ 3.98 µM) | 18 | 1.3 (≈ 3.23 µM) | 16 | 2.5 (≈ 6.21 µM) |  | inactive | inactive |  |  |  |  | 
2 | N/C(=N\c1nccn1Cc1ccccc1)Nc1ccc(Cl)c(Cl)c1 | > 2 | 37 | > 2 | > 60 | > 2 |  | inactive | inactive |  |  |  |  | 
3 | CC(C)N/C(=N\C1=NCCN1C(C)C)Nc1ccc(Cl)c(Cl)c1 | 0.4 (≈ 1.12 µM) | 13.6 | 0.5 (≈ 1.4 µM) | 50.7 | 0.7 (≈ 1.96 µM) |  | inactive |  |  | Toxic | Toxic |  | 
4 | CCC(CC)C(=O)N/C(=N/c1nccn1C(C)(C)C)Nc1ccc(Cl)c(Cl)c1 | > 5 | 12.5 | > 5 | 26 | > 5 |  | inactive |  |  |  |  |  | 
5 | CC(C)N1CCN=C1/N=C(/Nc1ccc(Cl)c(Cl)c1)NC(C)(C)C | 0.4 (≈ 1.08 µM) | 16.6 | 0.4 (≈ 1.08 µM) | > 60 |  |  | inactive |  |  | Toxic | Toxic |  | 
6 | CC(C)N/C(=N\c1nccn1CC(C)(C)C)Nc1ccc(Cl)c(Cl)c1 | 1.5 (≈ 3.92 µM) |  | 1.1 (≈ 2.88 µM) | 20.3 |  |  | inactive | inactive |  |  |  |  | 
7 | CC(C)n1ccnc1/N=C(/NC(=O)Cc1ccccc1)Nc1ccc(Cl)c(Cl)c1 | > 5 | 50.8 | > 5 | > 60 | > 5 |  | inactive | inactive |  |  |  |  | 
8 | CC(C)(C)C(=O)N/C(=N/c1nccn1C(C)(C)C)Nc1ccc(Cl)c(Cl)c1 | > 5 | > 60 | > 5 | > 60 | > 5 |  |  |  |  |  |  |  | 
9 | CC(C)C(=O)N/C(=N/c1nccn1Cc1ccccc1)Nc1ccc(Cl)c(Cl)c1 | > 2 | 11 | > 2 | 19.7 | > 2 |  | inactive | inactive |  |  |  |  | 
10 | CC(C)(C)Cn1ccnc1/N=C(/Nc1ccc(Cl)c(Cl)c1)NC(C)(C)C | 0.8 (≈ 2.02 µM) | 11.7 | 0.8 (≈ 2.02 µM) | 12.1 |  |  | inactive | inactive |  |  |  |  | 
11 | COc1cc(C)c2c(Oc3cccc(C(F)(F)F)c3)c(OC)cc(NC(C)CCCN)c2n1 (stereo not drawn) [TAFENOQUINE] |  |  |  |  |  |  |  |  |  |  |  | 2 | 
12 | CC(C)N/C(=N\c1ncc[nH]1)Nc1ccc(Cl)c(Cl)c1 | 0.6 (≈ 1.92 µM) | 37.6 | > 5 | > 60 | > 5 |  |  |  |  | Toxic | Toxic |  | 
13 | CC(C)N1CCN=C1/N=C(/Nc1ccc(Cl)c(Cl)c1)N1CCCCC1 | 0.2 (≈ 0.523 µM) | 21.5 | 0.4 (≈ 1.05 µM) | > 60 | 0.3 (≈ 0.785 µM) |  |  |  |  | Toxic | Toxic |  | 
14 | COc1cc(NC(C)CCCN)c2ncccc2c1 (stereo not drawn) [PRIMAQUINE] |  |  |  |  |  |  |  |  |  |  |  |  | 5
15 | CC(C)N1CCN=C1/N=C(/Nc1ccc(Cl)c(Cl)c1)NC12CC3CC(CC(C3)C1)C2 | 0.2 (≈ 0.446 µM) | > 60 | 0.3 (≈ 0.669 µM) | > 60 | 0.2 (≈ 0.446 µM) |  |  |  |  |  |  |  | 

Continued, in another order:

Row | IC50 [1] [µg/mL] | half-life at 1 µM [3] [min] | IC50 [4] [µg/mL] | half-life at 1 µM [5] [min] | IC50 [7] [µg/mL] | half-life at 1 µM [8] [min] | Structure (SMILES) | Activity [2] | Activity [6] | Time [9] [days] | Activity [10] | Activity [11] | Time [12] [days] | Time [13] [days]
16 | 0.3 (≈ 0.731 µM) | > 60 | 1 (≈ 2.44 µM) | > 60 | 2.9 (≈ 7.07 µM) |  | CCC(CC)C(=O)N/C(=N/c1nccn1C(C)C)Nc1ccc(Cl)c(Cl)c1 | inactive | inactive |  |  |  |  | 
17 | 0.8 (≈ 2.26 µM) | 5.9 | 2.6 (≈ 7.34 µM) | 22.5 | 2.4 (≈ 6.77 µM) | 7.8 | CC(C)N/C(=N\c1nccn1C(C)C)Nc1ccc(Cl)c(Cl)c1 |  |  | 9 |  |  |  | 
18 | > 5 | > 60 | > 5 | > 60 | > 5 |  | CC(C)n1ccnc1/N=C(/NC(=O)OC(C)(C)C)Nc1ccc(Cl)c(Cl)c1 |  |  |  |  |  |  | 
19 | 1 (≈ 2.72 µM) | 18.2 | 1.1 (≈ 2.99 µM) | 40.4 |  |  | CC(C)n1ccnc1/N=C(/Nc1ccc(Cl)c(Cl)c1)NC(C)(C)C | inactive | inactive |  |  |  |  | 
20 | 0.7 (≈ 2.24 µM) | 27.7 | 2.8 (≈ 8.97 µM) | > 60 | 2.4 (≈ 7.69 µM) | > 60 | CC(C)n1ccnc1/N=C(\N)Nc1ccc(Cl)c(Cl)c1 | Active | Active |  |  |  |  | 
21 | 1.4 (≈ 5.18 µM) | 23.6 | 0.5 (≈ 1.85 µM) | 42.5 | 2.5 (≈ 9.26 µM) |  | N/C(=N\c1ncc[nH]1)Nc1ccc(Cl)c(Cl)c1 | inactive | inactive |  |  |  |  | 
22 | > 5 | > 60 | > 5 | > 60 | > 5 |  | CC(C)n1ccnc1/N=C(/NC(=O)C(C)(C)C)Nc1ccc(Cl)c(Cl)c1 | inactive | inactive |  |  |  |  | 
23 | 0.4 (≈ 1.09 µM) | 9 | 1.4 (≈ 3.8 µM) | 48 | 0.9 (≈ 2.44 µM) |  | CC(C)N/C(=N\c1nccn1C(C)(C)C)Nc1ccc(Cl)c(Cl)c1 |  |  |  | Toxic | Toxic |  | 
24 | 0.7 (≈ 2.23 µM) | > 60 | 1.4 (≈ 4.46 µM) | > 60 | 1.2 (≈ 3.82 µM) | 36.3 | CC(C)N1CCN=C1/N=C(\N)Nc1ccc(Cl)c(Cl)c1 |  |  |  |  |  |  | 
25 | 0.4 (≈ 1.23 µM) | 48 | 1.6 (≈ 4.9 µM) | > 60 | 1.2 (≈ 3.68 µM) | 45 | CC(C)(C)n1ccnc1/N=C(\N)Nc1ccc(Cl)c(Cl)c1 | inactive | inactive |  |  |  |  | 
26 | 0.3 (≈ 0.789 µM) | 19.7 | 0.5 (≈ 1.31 µM) | 27 | 0.3 (≈ 0.789 µM) | 7.8 | CC(C)n1ccnc1/N=C(/Nc1ccc(Cl)c(Cl)c1)N1CCCCC1 | inactive | inactive |  |  |  |  | 
27 | 0.9 (≈ 2.35 µM) | 10.8 | 1.4 (≈ 3.66 µM) | 32.9 |  |  | CC(C)n1ccnc1/N=C(\NCC(C)(C)C)Nc1ccc(Cl)c(Cl)c1 | inactive | inactive |  |  |  |  | 
28 | 1 (≈ 2.62 µM) | > 60 | 2.5 (≈ 6.54 µM) | > 60 | 2.2 (≈ 5.75 µM) |  | CC(C)C(=O)N/C(=N/c1nccn1C(C)C)Nc1ccc(Cl)c(Cl)c1 |  |  |  |  |  |  | 
